Assay results reported in ChEMBL document CHEMBL1641561, “Evaluation of hadacidin analogues” (Bioorg Med Chem Lett, 2011).
Calls of active or inactive are those of the source. No cut-off for these calls is given here.

Legend:
[1] = Inhibition of adenylosuccinate synthase at 5:1 aspartate to compound ratio
[2] = Inhibition of adenylosuccinate synthase at 1:1 aspartate to compound ratio
[3] = Inhibition of adenylosuccinate synthase at 10 mM
In short: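 Recombinant His-tagged AdSS (pMOB45 in E. coli BL21(DE3), IPTG-induced at 18 °C, IMAC-purified); 2.0 µg per 100 µl reaction in 20 mM Hepes pH 7.5, 50 µM IMP, 25 µM GTP, 500 µM MgCl2, 10 mM test compound. Started at room temperature with 100 or 500 µM aspartate, frozen after 5 min. Adenylosuccinate quantified by HPLC (266 nm, pH 4.4 phosphate/PIC A/methanol), peak areas over three runs.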

Row | inhibition [1] | inhibition [2] | inhibition ([2]; concentration not given here) | inhibition ([1]; concentration not given here) | inhibition [3] | Structure (SMILES)
1 | inactive | Active | – | – | – | CCCC(C(=O)O)N(O)C=O (centres undefined)
2 | inactive | inactive | – | – | – | O=CN(O)CCCC(=O)O
3 | inactive | inactive | – | – | – | O=C(O)CCCNO
4 | – | – | 60% | – | – | O=CN(O)C(CCC(=O)O)C(=O)O (centres undefined)
5 | inactive | Active | – | – | – | CCC(C(=O)O)N(O)C=O (centres undefined)
6 | inactive | inactive | – | – | – | O=CN(O)CCC(=O)O
7 | inactive | inactive | – | – | – | O=CN(O)CCCCC(=O)O
8 | inactive | inactive | – | – | – | CC(CCC(=O)O)N(O)C=O (centres undefined)
9 | inactive | inactive | – | – | – | O=C(O)CNO
10 | – | inactive | – | 80% | Active | O=CN(O)CC(=O)O
11 | – | – | 90% | 50% | – | CC(C(=O)O)N(O)C=O (centres undefined)
12 | – | – | 30% | – | – | O=CN(O)C(CC(=O)O)C(=O)O (centres undefined)
13 | inactive | inactive | – | – | – | O=C(O)CCNO
14 | inactive | inactive | – | – | – | CC(CCC(=O)O)NO (centres undefined)
15 | inactive | Active | – | – | – | CCC(C)C(C(=O)O)N(O)C=O (centres undefined)
